Series [1] can be described thus: folding enthalpy; higher = less favourable; fluorescence melt of hairpins on a sequencing array, two-state fit. The conditions noted are these: sodium 0.088 M. An outline of the steps:
(§1)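 Melting temperature and folding enthalpy were obtained by bootstrapped two-state fitting. Fits used Cy3 fluorescence of library hairpins with annealed Cy3 and quencher oligos on a sequenced MiSeq flow cell, imaged in 50 mM Na-HEPES pH 8.0, 25 mM NaCl in 2.5 °C steps up to 60 °C and normalised to pre-quench Cy3 and control constructs. Four replicates were combined by inverse-variance weighting, and fitted temperatures were raised by 9.35 °C to match UV melts.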

Series [2] is described as follows: melting temperature; fluorescence melt of hairpins on a sequencing array, two-state fit, raised by 9.35 °C to match UV melts. The settings on record: sodium 0.088 M. An outline of the steps: as §1

For GCACTGCGAAAGCATAGC ((..(((....)))..)), the folding enthalpy in series [1] is -15.3 kcal/mol. Besides, the Tm in series [2] came out at 35.6 °C.
On the same counts, the results for GCACTGCGAAAGCATGGC ((..(((....)))..)) are -17.4 kcal/mol and 44.8 °C.
For the sequence GCACTGCGAAAGCCTTGC (((..((....))..))), the folding enthalpy in series [1] is -21.9 kcal/mol. Also, the Tm in series [2] came to 36.6 °C.
Take GCACTGCGAAAGCTGAGC ((.(.((....)).).)): the folding enthalpy in series [1] is -20.5 kcal/mol. Besides, the Tm in series [2] was 49.2 °C.
The matching figures for GCACTGCGAAAGCTGCGC ((.(.((....)).).)): -22.5 kcal/mol and 57.1 °C.
With GCACTGGAAACAGTGC ((((((....)))))), the folding enthalpy in series [1] is -38.3 kcal/mol. In addition, in series [2], the Tm came to 65.2 °C.
On to GCACTGGCGAAAGCCTGC (((..(((....)))))), for which the folding enthalpy in series [1] is -12.1 kcal/mol. Moreover, the Tm in series [2] turned out to be 44.3 °C.
On the same counts, the results for GCACTTACGAAAGTATGC (((..(((....)))))) are -18.1 kcal/mol and 30.3 °C.
Regarding GCACTTCGAAAGAATGC (((.(((....)))))), the folding enthalpy in series [1] was -31.2 kcal/mol. The Tm in series [2] worked out at 41.5 °C.
The matching figures for GCACTTGCGAAAGCATGC (((..(((....)))))): -10.8 kcal/mol and 38.6 °C.
The matching figures for GCACTTGGAAACGAGTGC (((((.(....).))))): -54.9 kcal/mol and 54.1 °C.
The matching figures for GCAGAACGAAAGTTTTGC (((.(((....))).))): -40.9 kcal/mol and 52.1 °C.
Turning to GCAGAAGGAAACTTTTGC (((.(((....))).))), the folding enthalpy in series [1] is -31.2 kcal/mol. In series [2], the Tm worked out at 37 °C.
The matching figures for GCAGAATCGAAAGATTGC (((..(((....)))))): -21.1 kcal/mol and 34.6 °C.
The matching figures for GCAGACACGAAAGTGTGC (((..(((....)))))): -15.3 kcal/mol and 46.8 °C.
The matching figures for GCAGACGAAAGTCACTGC ((((((....)))..))): -18.6 kcal/mol and 39.5 °C.
As to GCAGACGAAAGTCCTTGC ((((((....)))..))), the folding enthalpy in series [1] is -12.3 kcal/mol. In series [2], the Tm was 32.5 °C.
Consider GCAGACGAAAGTCTTTGC ((((((....)))..))), for which, in series [1], the folding enthalpy is -14.4 kcal/mol. In addition, the Tm in series [2] was determined as 37.1 °C.
On the same counts, the results for GCAGACGGAAACACCTGC ((((..(....)..)))) are -18.1 kcal/mol and 28.6 °C.
As to GCAGAGAAATCTGC (((((....))))), the folding enthalpy in series [1] was -23.1 kcal/mol. Besides, the Tm in series [2] was 50.6 °C.
On the same counts, the results for GCAGAGCGAAAGCACCGC ((.(.((....)).).)) are -14.2 kcal/mol and 45.4 °C.
On the same counts, the results for GCAGAGCGAAAGCACGGC ((.(.((....)).).)) are -20.9 kcal/mol and 55.1 °C.
GCAGAGCGAAAGCATTGC (((..((....))..))): the folding enthalpy in series [1] is -17.3 kcal/mol. In addition, the Tm in series [2] came to 49.9 °C.
In the case of GCAGAGCGAAAGCCGTGC (((..((....))..))), in series [1], the folding enthalpy was -16.4 kcal/mol. Also, in series [2], the Tm stood at 42.1 °C.
For the sequence GCAGAGCGAAAGCGTTGC (((..((....))..))), the folding enthalpy in series [1] is -19.4 kcal/mol. Moreover, in series [2], the Tm is 62 °C.
GCAGAGCGAAAGCTAGGC ((..(((....)))..)): the folding enthalpy in series [1] is -16.4 kcal/mol. Besides, in series [2], the Tm is 50.7 °C.
On the same counts, the results for GCAGAGTCGAAAGACTGC (((..(((....)))))) are -16.7 kcal/mol and 48.7 °C.
As to GCAGATACGAAAGTATGC (((..(((....)))))), the folding enthalpy in series [1] was -22.3 kcal/mol. Further, the Tm in series [2] came out at 36.5 °C.
On the same counts, the results for GCAGATCGAAAGATATGC (((.(((....))).))) are -36.7 kcal/mol and 54.7 °C.
For the sequence GCAGATGAAAATCTGC ((((((....)))))), the folding enthalpy in series [1] was -39 kcal/mol. The Tm in series [2] amounted to 59.9 °C.
On the same counts, the results for GCAGATGGAAACATCTAC (.(((((....))))).) are -19.1 kcal/mol and 34.7 °C.
On the same counts, the results for GCAGATGGAAACATCTGC (((((((....))))))) are -37.5 kcal/mol and 67.1 °C.
On the same counts, the results for GCAGATGGAAACGTCTGC (((((.(....).))))) are -45.2 kcal/mol and 53.2 °C.
For the sequence GCAGCAACGAAAGTTTGC (((..(((....)))))), in series [1], the folding enthalpy was -17.1 kcal/mol. In series [2], the Tm was 35.8 °C.
The matching figures for GCAGCACGAAAGTGATGC (((.(((....))).))): -36.2 kcal/mol and 69 °C.
The matching figures for GCAGCAGGAAACTGCCGC ((.((((....)))).)): -27.8 kcal/mol and 50.5 °C.
